{
  "source": "ChEMBL document CHEMBL1128437",
  "about": "“Derivatives of 17-phenyl-18,19,20-trinorprostaglandin F2 alpha isopropyl ester: potential antiglaucoma agents” (J Med Chem, 1995)",
  "key": {"Felis catus [1]": {"species": "Felis catus", "assay": "66 The maximal difference in Intraocular Pressure (IOP) between treated and control eyes. The effect was tested in cats at a dose of 3.0 (ug/eye)", "type": "functional", "how_it_was_run": "(§1)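 Domestic female cats, 2–3 kg, trained for IOP measurement. One eye received a topical drop (20 µL) of drug in 0.9% NaCl with 0.5% polysorbate 80; the other eye received vehicle. IOP was read by pneumatonometer under oxibuprocain local anaesthesia before dosing and at 1, 3, 6 and 23 h. The maximal treated-minus-control difference was taken. Area between curves is the treated-eye AUC minus control-eye AUC, per animal.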"}, "Felis catus [2]": {"species": "Felis catus", "assay": "The maximal difference in Intraocular Pressure (IOP) between treated and control eyes. The effect was tested in cats at a dose of 1.0 (ug/eye)", "type": "functional", "how_it_was_run": "as §1"}, "Felis catus [3]": {"species": "Felis catus", "assay": "The mean ocular irritation in the treated eyes. An arbitrary scale of from 0 to 3 was used, 0 indicates absence of irritation and 3 complete closure of the lids. The effect was tested in cats at a dose of 1.0 (ug/eye)", "type": "functional", "how_it_was_run": "(§2)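 Ocular irritation was scored in the treated eye of trained female cats, 2–3 kg. Drug was given as one topical 20 µL drop in 0.9% NaCl with 0.5% polysorbate 80. The contralateral eye got vehicle only.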"}, "Felis catus [4]": {"species": "Felis catus", "assay": "The mean ocular irritation in the treated eyes. An arbitrary scale of from 0 to 3 was used, 0 indicates absence of irritation and 3 complete closure of the lids. The effect was tested in cats at a dose of 3.0 (ug/eye)", "type": "functional", "how_it_was_run": "as §2"}, "Felis catus [5]": {"species": "Felis catus", "assay": "The maximal difference in […] pupil diameter between treated and control eyes. The effect was tested in cats at a dose of 1.0 (ug/eye)", "type": "functional", "how_it_was_run": "(§3)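 Trained female cats, 2–3 kg, were dosed unilaterally with one 20 µL topical drop of drug in 0.9% NaCl/0.5% polysorbate 80, with vehicle in the contralateral eye. Horizontal pupil diameter was measured with a millimetre ruler under constant 10 lux illumination before dosing and at 1, 3, 6 and 23 h. Reported as maximal treated–control difference or as area between curves, per animal.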"}, "Felis catus [6]": {"species": "Felis catus", "assay": "The maximal difference in […] pupil diameter between treated and control eyes. The effect was tested in cats at a dose of 3.0 (ug/eye)", "type": "functional", "how_it_was_run": "as §3"}, "Felis catus [7]": {"species": "Felis catus", "assay": "The mean area between curves for Intraocular Pressure (IOP) measured in treated and control eyes. The effect was tested in cats at a dose of 1.0 (ug/eye)", "type": "functional", "how_it_was_run": "as §1"}, "Felis catus [8]": {"species": "Felis catus", "assay": "The mean area between curves for Intraocular Pressure (IOP) measured in treated and control eyes. The effect was tested in cats at a dose of 3.0 (ug/eye)", "type": "functional", "how_it_was_run": "as §1"}, "Felis catus [9]": {"species": "Felis catus", "assay": "The mean area between curves for pupil diameter between treated and control eyes. The effect was tested in cats at a dose of 1.0 (ug/eye)", "type": "functional", "how_it_was_run": "as §3"}, "Felis catus [10]": {"species": "Felis catus", "assay": "The mean area between curves for pupil diameter between treated and control eyes. The effect was tested in cats at a dose of 3.0 (ug/eye)", "type": "functional", "how_it_was_run": "as §3"}, "Oryctolagus cuniculus [11]": {"species": "Oryctolagus cuniculus", "assay": "The maximal difference in conjunctival hyperemia between treated and control eyes. The effect was tested in rabbit at a dose of 0.5 (ug/eye)"}, "Oryctolagus cuniculus [12]": {"species": "Oryctolagus cuniculus", "assay": "The mean area between curves for conjunctival hyperemia between treated and control eyes. The effect was tested in rabbit at a dose of 0.5 (ug/eye)"}, "Felis catus [13]": {"species": "Felis catus", "assay": "The maximal difference in Intraocular Pressure (IOP) between treated and control eyes. The effect was tested in cats at a dose of 3.0 (ug/eye)", "type": "functional", "how_it_was_run": "as §1"}, "Monkey [14]": {"system": "Monkey", "assay": "The mean area between curves for Intraocular Pressure (IOP) measured in treated and control eyes. The effect was tested in monkey at a dose of 3.0 (ug/eye)", "type": "functional, Cercopithecidae", "how_it_was_run": "(§4)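 Cynomolgus monkeys trained for IOP measurement were sedated with ketamine (2–3 mg/kg) for transport and seated in restraint chairs under oxibuprocain local anaesthesia. One eye received a 10 µL drop of drug in 0.9% NaCl/0.5% polysorbate 80; the fellow eye received vehicle. IOP was read by pneumatonometer calibrated for monkey eyes before dosing and at 1, 2, 4 and 6 h. Matched-pair t test, n = 6.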"}, "Monkey [15]": {"system": "Monkey", "assay": "The maximal difference in Intraocular Pressure (IOP) between treated and control eyes. The effect was tested in monkey at a dose of 3.0 (ug/eye)", "type": "functional, Cercopithecidae", "how_it_was_run": "as §4"}},
  "data": [
    {"smiles": "CC(C)OC(=O)CCC/C=C\\C[C@@H]1[C@@H](/C=C/[C@@H](O)CCc2ccc(-c3ccsc3)cc2)[C@H](O)C[C@@H]1O", "values": [
      {"measurement": "Imax", "setting": "Felis catus [1]", "value": -5, "unit": "mmHg"},
      {"measurement": "Imax", "setting": "Felis catus [2]", "value": "<-4", "unit": "mmHg"},
      {"measurement": "Irritation", "setting": "Felis catus [3]", "value": 0.2, "unit": "arbitrary units"},
      {"measurement": "Irritation", "setting": "Felis catus [4]", "value": 0.6, "unit": "arbitrary units"},
      {"measurement": "Pmax", "setting": "Felis catus [5]", "value": -1, "unit": "mm"},
      {"measurement": "Pmax", "setting": "Felis catus [6]", "value": "< -1.2", "unit": "mm"},
      {"measurement": "I ABC", "setting": "Felis catus [7]", "value": -63.2},
      {"measurement": "I ABC", "setting": "Felis catus [8]", "value": "<-66"},
      {"measurement": "P ABC", "setting": "Felis catus [9]", "value": -3.3},
      {"measurement": "P ABC", "setting": "Felis catus [10]", "value": "<-9.2"},
      {"measurement": "Hmax", "setting": "Oryctolagus cuniculus [11]", "value": 0.3},
      {"measurement": "H ABC", "setting": "Oryctolagus cuniculus [12]", "value": "<0.8"}
    ]},
    {"smiles": "CC(C)OC(=O)CCC/C=C\\C[C@@H]1[C@@H](/C=C/[C@@H](O)CCc2ccc(-c3ccco3)cc2)[C@H](O)C[C@@H]1O", "values": [
      {"measurement": "Imax", "setting": "Felis catus [13]", "value": "<-5", "unit": "mmHg"},
      {"measurement": "Irritation", "setting": "Felis catus [4]", "value": 0.6, "unit": "arbitrary units"},
      {"measurement": "Pmax", "setting": "Felis catus [6]", "value": -0.6, "unit": "mm"},
      {"measurement": "I ABC", "setting": "Felis catus [8]", "value": -76.1},
      {"measurement": "P ABC", "setting": "Felis catus [10]", "value": -6},
      {"measurement": "I ABC", "setting": "Monkey [14]", "value": 0.5},
      {"measurement": "Imax", "setting": "Monkey [15]", "value": 0.3, "unit": "mmHg"},
      {"measurement": "Hmax", "setting": "Oryctolagus cuniculus [11]", "value": -0.1},
      {"measurement": "H ABC", "setting": "Oryctolagus cuniculus [12]", "value": -0.2}
    ]}
  ]
}
